From ChEMBL document CHEMBL1158377, “Phenylpyrrole derivatives as neural and inducible nitric oxide synthase (nNOS and iNOS) inhibitors” (Eur J Med Chem, 2009)
Active and inactive are the calls of the source. The rule behind the calls is not given here.

What was measured:
[1] = molecular target: Nitric oxide synthase 1 (Rattus norvegicus) (UniProt P29476); test: Inhibition of nNOS in Wistar rat striata tissue homogenate assessed as conversion of L-[3H]arginine to L-[3H]citrulline at 1 mM by liquid scintillation spectroscopy; format: tissue-based; conditions: Striatum
Chain of Nitric oxide synthase 1 (Rattus norvegicus) (P29476 whole entry): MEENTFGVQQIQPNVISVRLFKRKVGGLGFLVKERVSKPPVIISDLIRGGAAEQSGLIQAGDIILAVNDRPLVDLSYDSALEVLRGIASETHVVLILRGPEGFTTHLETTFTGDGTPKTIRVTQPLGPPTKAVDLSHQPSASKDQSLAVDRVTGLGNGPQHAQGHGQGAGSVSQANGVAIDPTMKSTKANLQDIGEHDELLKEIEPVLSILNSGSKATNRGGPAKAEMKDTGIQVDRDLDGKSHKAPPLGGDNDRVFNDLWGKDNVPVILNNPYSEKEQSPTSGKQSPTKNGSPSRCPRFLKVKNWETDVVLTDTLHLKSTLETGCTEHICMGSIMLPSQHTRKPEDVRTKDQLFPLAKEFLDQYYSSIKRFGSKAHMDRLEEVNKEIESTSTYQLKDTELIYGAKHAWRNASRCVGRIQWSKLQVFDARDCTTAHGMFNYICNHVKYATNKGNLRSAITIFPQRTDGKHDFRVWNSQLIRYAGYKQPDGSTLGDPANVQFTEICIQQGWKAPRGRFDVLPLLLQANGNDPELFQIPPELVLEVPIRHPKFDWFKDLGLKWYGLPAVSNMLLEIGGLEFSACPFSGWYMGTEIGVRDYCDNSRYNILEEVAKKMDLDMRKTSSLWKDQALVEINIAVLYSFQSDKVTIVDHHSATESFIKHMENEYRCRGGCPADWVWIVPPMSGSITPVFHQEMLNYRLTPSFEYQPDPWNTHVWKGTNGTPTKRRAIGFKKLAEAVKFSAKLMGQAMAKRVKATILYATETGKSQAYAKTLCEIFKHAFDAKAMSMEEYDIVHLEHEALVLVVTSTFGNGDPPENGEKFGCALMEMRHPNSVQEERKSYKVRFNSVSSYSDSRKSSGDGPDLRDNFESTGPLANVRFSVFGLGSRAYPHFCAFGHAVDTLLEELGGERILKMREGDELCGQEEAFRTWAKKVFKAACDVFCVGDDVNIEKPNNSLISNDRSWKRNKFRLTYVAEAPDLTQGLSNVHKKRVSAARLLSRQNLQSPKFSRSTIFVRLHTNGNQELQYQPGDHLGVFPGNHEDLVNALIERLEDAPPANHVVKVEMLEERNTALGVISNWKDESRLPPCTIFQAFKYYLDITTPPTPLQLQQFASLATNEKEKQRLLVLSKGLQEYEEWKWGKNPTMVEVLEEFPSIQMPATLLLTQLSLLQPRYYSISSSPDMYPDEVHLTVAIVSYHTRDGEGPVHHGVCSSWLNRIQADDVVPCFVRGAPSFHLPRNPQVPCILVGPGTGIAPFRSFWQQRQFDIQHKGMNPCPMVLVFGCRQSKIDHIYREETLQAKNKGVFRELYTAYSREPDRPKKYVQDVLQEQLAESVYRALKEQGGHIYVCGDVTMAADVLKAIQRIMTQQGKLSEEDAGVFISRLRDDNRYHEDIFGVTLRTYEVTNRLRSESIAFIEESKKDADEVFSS
Procedure, shortened: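 Male Wistar rats killed by cervical dislocation; fresh striata homogenized in Tris-HCl pH 7.6 with protease inhibitors, spun 1000g 5 min. Supernatant incubated 30 min at 37 °C with 10 µM L-arginine plus 50 nM L-[3H]-arginine, CaCl2, BH4, FAD, NADPH 0.75 mM final; compound 1 mM final in DMSO. Dowex-50W separation; citrulline by scintillation; NADPH-omitted blank subtracted. Three experiments in triplicate, four striata each.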

[2] = molecular target: Nitric oxide synthase, inducible (Rattus norvegicus) (UniProt Q06518); test: Inhibition of iNOS in LPS-treated Wistar rat lung tissue homogenate assessed as conversion of L-[3H]arginine to L-[3H]citrulline at 1 mM by liquid scintillation spectroscopy
Chain of Nitric oxide synthase, inducible (Rattus norvegicus) (Q06518 whole entry): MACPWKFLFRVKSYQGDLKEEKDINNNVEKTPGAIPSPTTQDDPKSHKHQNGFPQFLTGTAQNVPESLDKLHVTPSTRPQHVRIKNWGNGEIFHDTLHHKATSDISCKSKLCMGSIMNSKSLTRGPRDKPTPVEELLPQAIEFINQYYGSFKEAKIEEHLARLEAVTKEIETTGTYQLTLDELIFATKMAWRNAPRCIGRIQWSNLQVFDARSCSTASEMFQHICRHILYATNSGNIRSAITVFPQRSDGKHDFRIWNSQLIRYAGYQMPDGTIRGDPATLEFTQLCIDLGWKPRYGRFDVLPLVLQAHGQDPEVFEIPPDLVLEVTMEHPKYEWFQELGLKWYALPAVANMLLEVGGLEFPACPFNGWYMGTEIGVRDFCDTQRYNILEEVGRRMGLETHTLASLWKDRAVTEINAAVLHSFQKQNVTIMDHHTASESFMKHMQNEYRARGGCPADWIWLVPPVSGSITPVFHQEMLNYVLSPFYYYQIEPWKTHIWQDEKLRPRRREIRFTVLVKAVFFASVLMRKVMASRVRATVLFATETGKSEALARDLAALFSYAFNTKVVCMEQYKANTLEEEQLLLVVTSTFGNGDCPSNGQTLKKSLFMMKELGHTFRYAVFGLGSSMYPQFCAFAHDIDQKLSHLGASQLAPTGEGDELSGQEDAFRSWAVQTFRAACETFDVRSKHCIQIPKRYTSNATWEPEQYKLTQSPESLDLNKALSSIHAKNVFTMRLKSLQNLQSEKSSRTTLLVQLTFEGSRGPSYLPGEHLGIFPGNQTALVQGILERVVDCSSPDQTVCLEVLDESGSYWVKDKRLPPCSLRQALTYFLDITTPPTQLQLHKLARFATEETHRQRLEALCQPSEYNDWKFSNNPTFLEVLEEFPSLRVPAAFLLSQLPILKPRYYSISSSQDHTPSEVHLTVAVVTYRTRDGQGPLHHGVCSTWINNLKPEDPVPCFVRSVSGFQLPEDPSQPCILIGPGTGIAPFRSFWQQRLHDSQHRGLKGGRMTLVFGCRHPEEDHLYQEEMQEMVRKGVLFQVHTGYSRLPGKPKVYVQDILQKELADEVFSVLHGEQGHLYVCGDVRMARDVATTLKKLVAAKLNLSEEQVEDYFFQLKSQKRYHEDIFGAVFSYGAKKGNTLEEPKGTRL
Procedure, shortened: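 iNOS induced in Wistar rats by LPS 20 mg/Kg i.v.; lungs taken 8 h later, homogenized in ice-cold Tris-HCl pH 7.6 with protease inhibitors, then incubated with 10 mM EDTA to remove nNOS activity. Conversion of L-[3H]-arginine to L-[3H]-citrulline at 37 °C for 30 min with NADPH, compound 1 mM final; Dowex separation, scintillation counting.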

[3] = Binding affinity to CaCAM
[4] = molecular target: Nitric oxide synthase 1 (Mus musculus) (UniProt Q9Z0J4); test: Inhibition of cytosolic nNOS in stantia nigra isolated from MPTP-induced parkinson's disease C57/Bl6 mouse model assessed as L-[3H]citrulline per mg of protein at 20 mg/kg, b.w 1 hr before MPTP challenge after 32 hrs by liquid scintillation spectroscopy; format: organism-based; design: dose 20 mg/kg
Chain of Nitric oxide synthase 1 (Mus musculus) (Q9Z0J4 whole entry): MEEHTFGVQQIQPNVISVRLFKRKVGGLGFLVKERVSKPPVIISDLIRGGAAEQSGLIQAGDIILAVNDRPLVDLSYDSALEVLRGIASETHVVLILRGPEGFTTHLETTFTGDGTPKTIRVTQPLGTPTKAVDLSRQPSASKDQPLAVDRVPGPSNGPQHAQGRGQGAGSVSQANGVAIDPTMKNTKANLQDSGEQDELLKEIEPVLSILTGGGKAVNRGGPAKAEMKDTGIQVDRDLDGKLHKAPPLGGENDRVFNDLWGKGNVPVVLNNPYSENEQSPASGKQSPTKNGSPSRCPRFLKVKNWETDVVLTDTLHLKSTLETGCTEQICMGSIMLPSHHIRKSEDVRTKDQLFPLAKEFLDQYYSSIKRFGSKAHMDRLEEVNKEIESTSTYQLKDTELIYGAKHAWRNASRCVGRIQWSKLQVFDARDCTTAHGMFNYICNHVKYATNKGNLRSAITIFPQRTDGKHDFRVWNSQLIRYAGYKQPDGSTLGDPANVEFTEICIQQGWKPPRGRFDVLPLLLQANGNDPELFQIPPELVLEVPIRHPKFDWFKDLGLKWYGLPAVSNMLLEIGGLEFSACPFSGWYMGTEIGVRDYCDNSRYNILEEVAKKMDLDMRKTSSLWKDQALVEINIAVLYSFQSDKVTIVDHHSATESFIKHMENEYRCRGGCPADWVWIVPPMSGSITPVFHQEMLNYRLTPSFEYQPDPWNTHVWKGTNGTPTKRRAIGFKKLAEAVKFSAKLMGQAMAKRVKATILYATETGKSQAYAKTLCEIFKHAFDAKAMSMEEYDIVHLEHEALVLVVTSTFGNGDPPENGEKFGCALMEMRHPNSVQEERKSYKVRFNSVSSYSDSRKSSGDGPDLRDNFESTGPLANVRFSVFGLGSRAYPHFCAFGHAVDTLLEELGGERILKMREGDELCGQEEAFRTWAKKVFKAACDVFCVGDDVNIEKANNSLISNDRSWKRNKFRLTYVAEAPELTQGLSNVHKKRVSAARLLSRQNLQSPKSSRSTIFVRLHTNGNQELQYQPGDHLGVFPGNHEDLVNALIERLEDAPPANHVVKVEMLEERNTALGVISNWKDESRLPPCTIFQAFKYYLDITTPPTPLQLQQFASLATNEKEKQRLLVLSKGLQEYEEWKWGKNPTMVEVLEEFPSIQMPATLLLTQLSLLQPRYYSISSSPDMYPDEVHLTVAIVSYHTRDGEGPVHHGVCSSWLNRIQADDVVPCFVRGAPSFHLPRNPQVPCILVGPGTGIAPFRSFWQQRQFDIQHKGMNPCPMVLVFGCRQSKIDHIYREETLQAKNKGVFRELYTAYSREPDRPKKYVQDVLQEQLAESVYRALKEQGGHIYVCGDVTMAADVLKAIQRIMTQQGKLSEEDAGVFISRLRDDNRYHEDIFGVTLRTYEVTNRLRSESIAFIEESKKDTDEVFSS
Procedure, shortened: (§1)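 C57/Bl6 mice (22–28 g) given MPTP 15 mg/kg s.c. at 0, 2, 4, 6, 24, 26 and 28 h; single compound dose 20 mg/kg b.w. 1 h before first MPTP; controls got ethanol/saline vehicle. Killed 32 h after treatments; substantia nigra cytosol and mitochondria assayed by L-[3H]-citrulline formation, as pmol/mg protein/min. Seven experiments in triplicate, four SN each.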

[5] = molecular target: T1, Nitric oxide synthase, inducible (Mus musculus) (UniProt P29477); test: Inhibition of inducible mitochondrial NOS in stantia nigra isolated from MPTP-induced parkinson's disease C57/Bl6 mouse model assessed as L-[3H]citrulline per mg of protein at 20 mg/kg, b.w 1 hr before MPTP challenge after 32 hrs by liquid scintillation spectroscopy; format: organism-based; design: dose 20 mg/kg; procedure, shortened: as §1
T1 sequence (whole entry): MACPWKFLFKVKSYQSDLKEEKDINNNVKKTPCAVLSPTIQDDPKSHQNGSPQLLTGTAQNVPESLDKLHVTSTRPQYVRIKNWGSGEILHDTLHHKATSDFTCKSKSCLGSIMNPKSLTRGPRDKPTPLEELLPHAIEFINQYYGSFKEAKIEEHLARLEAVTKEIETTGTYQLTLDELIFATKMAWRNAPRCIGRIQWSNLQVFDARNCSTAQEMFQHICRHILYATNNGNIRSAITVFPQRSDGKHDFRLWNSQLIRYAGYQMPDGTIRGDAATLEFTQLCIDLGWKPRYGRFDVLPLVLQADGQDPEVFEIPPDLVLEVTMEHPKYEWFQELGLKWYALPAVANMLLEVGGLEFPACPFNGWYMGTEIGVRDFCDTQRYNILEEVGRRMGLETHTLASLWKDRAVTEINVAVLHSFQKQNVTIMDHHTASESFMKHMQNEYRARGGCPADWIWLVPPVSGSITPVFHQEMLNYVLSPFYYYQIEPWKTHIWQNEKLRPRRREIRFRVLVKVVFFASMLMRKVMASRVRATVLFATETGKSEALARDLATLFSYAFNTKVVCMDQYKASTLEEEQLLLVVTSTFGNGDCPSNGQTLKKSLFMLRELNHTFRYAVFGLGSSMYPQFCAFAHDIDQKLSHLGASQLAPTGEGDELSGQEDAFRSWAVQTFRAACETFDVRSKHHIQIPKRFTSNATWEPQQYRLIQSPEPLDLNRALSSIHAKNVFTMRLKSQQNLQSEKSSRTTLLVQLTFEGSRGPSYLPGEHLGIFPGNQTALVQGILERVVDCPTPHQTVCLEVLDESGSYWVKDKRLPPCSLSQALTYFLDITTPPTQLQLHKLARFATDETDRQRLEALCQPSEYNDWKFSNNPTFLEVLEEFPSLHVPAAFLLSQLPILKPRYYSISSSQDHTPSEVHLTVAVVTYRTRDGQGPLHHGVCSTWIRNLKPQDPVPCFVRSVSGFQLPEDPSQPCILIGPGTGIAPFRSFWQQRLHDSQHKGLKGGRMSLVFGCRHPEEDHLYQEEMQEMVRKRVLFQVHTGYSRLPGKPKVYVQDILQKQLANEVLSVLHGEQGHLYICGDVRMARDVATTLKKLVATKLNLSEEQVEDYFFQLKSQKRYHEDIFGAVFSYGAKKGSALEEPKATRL

[6] = molecular target: Nitric oxide synthase 1 (Mus musculus) (UniProt Q9Z0J4); test: Inhibition of constitutive mitochondrial NOS in stantia nigra isolated from MPTP-induced parkinson's disease C57/Bl6 mouse model assessed as L-[3H]citrulline per mg of protein at 20 mg/kg, b.w 1 hr before MPTP challenge after 32 hrs by liquid scintillation spectroscopy; format: organism-based; design: dose 20 mg/kg; procedure, shortened: as §1
[7] = molecular target: T1, Nitric oxide synthase, inducible (Mus musculus); test: Inhibition of cytosolic iNOS in stantia nigra isolated from MPTP-induced parkinson's disease C57/Bl6 mouse model assessed as L-[3H]citrulline per mg of protein at 20 mg/kg, b.w 1 hr before MPTP challenge after 32 hrs by liquid scintillation spectroscopy; format: organism-based; design: dose 20 mg/kg; procedure, shortened: as §1
[8] = molecular target: Nitric oxide synthase 1 (Homo sapiens) (UniProt P29475); test: Inhibition of nNOS

Row | Structure (SMILES) | inhibition [1] | inhibition [2] | Activity [3] | Activity [4] | Activity [5] | Activity [6] | Activity [7] | inhibition [8]
1 | NC(=O)c1ccc(-c2ccccc2N)[nH]1 | 15% | 3.07% | inactive |  |  |  |  | 
2 | CNC(=O)c1ccc(-c2ccccc2N)[nH]1 |  | 32.7% | inactive | 65.5 pmol/min | 7.46 pmol/min | 9.95 pmol/min | 5.78 pmol/min | 
3 | COc1ccc(N)c(-c2ccc(C(N)=O)[nH]2)c1 |  | 8.95% | inactive |  |  |  |  | 
4 | COc1ccc(N)c(-c2ccc(C(=O)NC3CC3)[nH]2)c1 | 32.5% | 21.4% | inactive |  |  |  |  | 
5 | CCCCNC(=O)c1ccc(-c2ccccc2N)[nH]1 | -0.01% | 7.53% | inactive |  |  |  |  | 
6 | COc1ccc2[nH]cc(CCNC(C)=O)c2c1 |  |  |  | 19.9 pmol/min | 23.6 pmol/min | 13.8 pmol/min | 19 pmol/min | Dose-dependent effect
7 | Nc1ccccc1-c1ccc(C(=O)NC2CCC2)[nH]1 | 8.44% | 20.1% | inactive |  |  |  |  | 
8 | Nc1ccccc1-c1ccc(C(=O)NC2CCCCC2)[nH]1 | 13.4% | 17.2% | inactive |  |  |  |  | 
9 | Nc1ccc(Cl)cc1-c1ccc(C(=O)NC2CC2)[nH]1 | 48.1% | 7.2% | inactive |  |  |  |  | 
10 | Nc1ccccc1-c1ccc(C(=O)NC2CCCC2)[nH]1 | 5.36% | 52.8% | inactive | 74.3 pmol/min | 9.45 pmol/min | 14.1 pmol/min | 6.53 pmol/min | 
11 | NC(=O)c1ccc(-c2cc(Cl)ccc2N)[nH]1 | 34.5% | 5.34% | inactive |  |  |  |  | 
12 | COc1ccc(N)c(-c2ccc(C(=O)NCc3ccccc3)[nH]2)c1 | 8.89% | 22.4% | inactive |  |  |  |  | 
13 | COc1ccc(N)c(C(=O)CC(NC(C)=O)C(=O)O)c1 (stereo unspecified) |  |  |  |  |  |  |  | Dose-dependent effect
14 | Nc1ccccc1-c1ccc(C(=O)NCc2ccccc2)[nH]1 | 7.52% | 28.1% | inactive |  |  |  |  | 
15 | CN1CC=C(c2ccccc2)CC1 |  |  |  | 83.7 pmol/min | 43.8 pmol/min | 25.9 pmol/min | 29.4 pmol/min | 
16 | CCNC(=O)c1ccc(-c2cc(Cl)ccc2N)[nH]1 | 33.4% | 2.8% | inactive |  |  |  |  | 
17 | CNC(=O)c1ccc(-c2cc(OC)ccc2N)[nH]1 |  | 26.2% | inactive |  |  |  |  | 
18 | CCCNC(=O)c1ccc(-c2cc(OC)ccc2N)[nH]1 | 43.5% | 6.78% | inactive |  |  |  |  | 
19 | CCCNC(=O)c1ccc(-c2ccccc2N)[nH]1 |  | 13.2% | inactive |  |  |  |  | 
20 | COc1ccc(N)c(-c2ccc(C(=O)NC3CCCC3)[nH]2)c1 | 15.3% | 26.2% | inactive |  |  |  |  | 
21 | CCNC(=O)c1ccc(-c2ccccc2N)[nH]1 | 4.15% | 20.5% | inactive |  |  |  |  | 
22 | COc1ccc(N)c(C(=O)CCNC(C)=O)c1 |  |  |  |  |  |  |  | Dose-dependent effect
23 | Nc1ccccc1-c1ccc(C(=O)NC2CC2)[nH]1 | 2.92% | -1.1% | inactive |  |  |  |  | 
24 | CCCCNC(=O)c1ccc(-c2cc(Cl)ccc2N)[nH]1 | 36.5% | 3.33% | inactive |  |  |  |  | 
25 | Cn1c(C(N)=O)ccc1-c1ccccc1N | 9.56% | 16% | inactive |  |  |  |  | 
26 | CNC(=O)c1ccc(-c2cc(Cl)ccc2N)[nH]1 | 17.1% | 1.27% | inactive |  |  |  |  | 
